We go through 4 compounds from ChEMBL document CHEMBL1154049, “A versatile photoactivatable probe designed to label the diphosphate binding site of farnesyl diphosphate utilizing enzymes” (Bioorg Med Chem, 2009).

Activity calls are given as the source filed them. The calls are words filed in the database; no cut-off is given here.

The target of assay [1] is T1, Protein farnesyltransferase/geranylgeranyltransferase type-1 subunit alpha (Saccharomyces cerevisiae S288c, UniProt P29703).
T1 sequence (P29703 whole entry): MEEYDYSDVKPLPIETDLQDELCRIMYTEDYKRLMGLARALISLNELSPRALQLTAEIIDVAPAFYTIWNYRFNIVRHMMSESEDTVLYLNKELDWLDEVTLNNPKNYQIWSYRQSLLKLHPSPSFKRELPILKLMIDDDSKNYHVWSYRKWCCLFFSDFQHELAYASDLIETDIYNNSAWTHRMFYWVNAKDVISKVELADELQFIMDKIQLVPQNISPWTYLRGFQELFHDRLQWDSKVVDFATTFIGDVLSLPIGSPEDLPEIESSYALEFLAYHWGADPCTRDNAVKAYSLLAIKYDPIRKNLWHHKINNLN
As to the kind of experiment: Inhibition of Saccharomyces cerevisiae protein farnesyltransferase assessed as farnesylation of N-dansyl-GCVIA. A digest of the protocol:
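Purified ScPFTase at 5.0 nM; continuous fluorescence assay following dansyl fluorescence rise as N-dansyl-GCVIA (2.4 µM) is prenylated. For IC50, FPP fixed at 2.4 µM, inhibitor 0–20 µM, duplicates, direct fit of rate vs inhibitor concentration. For KI, 4×6 grid of duplicates with FPP at 1, 2, 5, 7.0 µM and inhibitor 0–2 µM; initial velocities, Eadie-Hofstee plot.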

Assay [2] has as its target T2, Protein farnesyltransferase/geranylgeranyltransferase type-1 subunit alpha (Saccharomyces cerevisiae S288c) (UniProt P29703).
T2 sequence (whole entry): T1 sequence (P29703 whole entry)
As to the kind of experiment: Binding affinity to Saccharomyces cerevisiae protein farnesyltransferase assessed as enzyme beta subunit photolabeling at 29 uM by SDS-PAGE based phosphor imaging analysis. The note with it: tested as the 32P-labelled form. The method, boiled down:
(§1)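 Purified enzyme (50 µg/mL) in 52 mM Tris·HCl pH 7.0, 5.8 mM DTT, 12 mM MgCl2, 12 µM ZnCl2, 25 mM NH4HCO3 with [32P]probe 29 µM; irradiated 350 nm, 6 h, 4 °C; protection runs add FPP 100 µM final. SDS loading buffer, 70 °C 20 min, 12% Tris-Tricine SDS-PAGE, Coomassie stain, phosphorimaging.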

Assay [3] addresses T2, Protein farnesyltransferase/geranylgeranyltransferase type-1 subunit alpha (Saccharomyces cerevisiae S288c). The assay is described as follows: Binding affinity to Saccharomyces cerevisiae protein farnesyltransferase assessed as photolabeling at 29 uM by SDS-PAGE based phosphor imaging analysis in absence of UV irradiation. Conditions: tested as the 32P-labelled form.
Assay [4] has the same target. As to the kind of experiment: Activity at Saccharomyces cerevisiae protein farnesyltransferase upto 200 uM by continuous fluorescence assay. The method, boiled down: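 Purified yeast PFTase; continuous fluorescence read-out of dansyl signal increase on prenylation of N-dansyl-GCVIA acceptor, with analogue replacing FPP at up to 200 µM.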
Assay [5] has the same target. As to the kind of experiment: Binding affinity to Saccharomyces cerevisiae protein farnesyltransferase assessed as photolabeling at 29 uM by SDS-PAGE based phosphor imaging analysis in presence of excess farnesyl diphosphate. The note with it: tested as the 32P-labelled form. A digest of the protocol:
as §1

For assay [6] the target is unchanged. The assay is described as follows: Binding affinity to Saccharomyces cerevisiae protein farnesyltransferase assessed as enzyme alpha subunit photolabeling at 29 uM by SDS-PAGE based phosphor imaging analysis. The note with it: tested as the 32P-labelled form. A digest of the protocol: as §1
Assay [7] relates to Drosophila melanogaster. As to the kind of experiment: Binding affinity to Drosophila melanogaster farnesyl diphosphate synthase assessed as photolabeling at 29 uM by SDS-PAGE based phosphor imaging analysis in absence of UV irradiation. Conditions: tested as the 32P-labelled form.
For assay [8], the target named is T3, Farnesyl diphosphate synthase (Escherichia coli K-12) (UniProt P22939).
T3 sequence (whole entry): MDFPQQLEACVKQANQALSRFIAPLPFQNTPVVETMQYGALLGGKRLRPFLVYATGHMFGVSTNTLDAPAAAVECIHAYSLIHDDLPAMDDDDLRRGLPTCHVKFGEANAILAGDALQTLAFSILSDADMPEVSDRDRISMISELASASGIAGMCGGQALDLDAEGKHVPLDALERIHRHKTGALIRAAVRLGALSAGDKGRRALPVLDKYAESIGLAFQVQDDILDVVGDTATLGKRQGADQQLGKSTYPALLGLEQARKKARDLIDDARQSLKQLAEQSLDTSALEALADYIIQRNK
As to the kind of experiment: Binding affinity to Escherichia coli farnesyl diphosphate synthase assessed as photolabeling at 29 uM by SDS-PAGE based phosphor imaging analysis in presence of excess farnesyl diphosphate. Conditions: tested as the 32P-labelled form. The method, boiled down:
as §1

Assay [9] relates to Nostoc. As to the kind of experiment: Inhibition of Nostoc PCC 7120 sesquiterpene synthase in presence of farnesyl diphosphate. The method, boiled down:
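Purified cyclase (10 µg) in 200 µL 10 mM Tris·HCl pH 8.0, 10 mM MgCl2, 1.0 mM 2-mercaptoethanol with probe and/or FPP (50, 100 or 200 µM), sealed vial, 18 h at 25 °C; headspace sampled 10 min by SPME, GC/MS analysis of sesquiterpene product.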

In assay [10] the test system is Drosophila melanogaster. As to the kind of experiment: Binding affinity to Drosophila melanogaster farnesyl diphosphate synthase assessed as photolabeling at 29 uM by SDS-PAGE based phosphor imaging analysis. Conditions: tested as the 32P-labelled form. A digest of the protocol: as §1
The test system of assay [11] is Nostoc. The assay is described as follows: Binding affinity to Nostoc PCC 7120 sesquiterpene synthase assessed as photolabeling at 29 uM by SDS-PAGE based phosphor imaging analysis in presence of excess farnesyl diphosphate. Conditions: tested as the 32P-labelled form. The method, boiled down:
as §1

The target of assay [12] is T3, Farnesyl diphosphate synthase (Escherichia coli K-12). The assay is described as follows: Binding affinity to Escherichia coli farnesyl diphosphate synthase assessed as photolabeling at 29 uM by SDS-PAGE based phosphor imaging analysis. Conditions: tested as the 32P-labelled form. A digest of the protocol:
as §1

Assay [13] deals with Nostoc. As to the kind of experiment: Binding affinity to Nostoc PCC 7120 sesquiterpene synthase assessed as photolabeling at 29 uM by SDS-PAGE based phosphor imaging analysis. Conditions: tested as the 32P-labelled form. A digest of the protocol: as §1
In assay [14] the test system is Drosophila melanogaster. As to the kind of experiment: Binding affinity to Drosophila melanogaster farnesyl diphosphate synthase assessed as photolabeling at 29 uM by SDS-PAGE based phosphor imaging analysis in presence of excess farnesyl diphosphate. The note with it: tested as the 32P-labelled form. The method, boiled down: as §1
In assay [15] the test system is Nostoc. The assay is described as follows: Substrate activity at Nostoc PCC 7120 sesquiterpene synthase in absence of farnesyl diphosphate. Conditions: tested as the 32P-labelled form.
The target of assay [16] is T3, Farnesyl diphosphate synthase (Escherichia coli K-12). The assay is described as follows: Binding affinity to Escherichia coli farnesyl diphosphate synthase assessed as photolabeling at 29 uM by SDS-PAGE based phosphor imaging analysis in absence of UV irradiation. Conditions: tested as the 32P-labelled form.

One may read the IC50 as the concentration at which inhibition is half-maximal. A word on the Ki: it is a measure of affinity in units of concentration, obtained from inhibition or displacement. On to `C/C(=C\COP(=O)(O)OP(=O)(O)O)COCc1cccc(C(=O)c2ccccc2)c1`, for which, in [1], the IC50 is 3400 nM and the Ki is 610 nM.
As to `CC(C)=CCC/C(C)=C/CC/C(C)=C/COP(=O)(O)OP(=O)(O)Cc1cccc(C(=O)c2ccccc2)c1`, in assay [2], the result was Active. Also, the outcome in assay [3], in assay [4], in assay [5] and in assay [6] was inactive. Moreover, in [1], the IC50 came out at 5800 nM.
For the compound `CC(C)=CCC/C(C)=C/CC/C(C)=C/COP(=O)(O)OP(=O)(O)Cc1ccc(C(=O)c2ccccc2)cc1`, the outcome (in [2]; in assay [12]; in the assay with Nostoc [13]; in the assay with Nostoc [15]) was Active. The outcome (in the assay with Drosophila melanogaster [7]; in assay [3]; in assay [4]; in assay [8]; in assay [5]; with Nostoc [11]) was inactive. The outcome (in assay [6]; with Drosophila melanogaster [14]; in assay [16]) was inactive. For the same compound, the half-inhibitory concentration (IC50) in assay [1] amounted to 3000 nM. Also, in assay [1], the Ki amounted to 480 nM. Besides, in the assay with Nostoc [9], the inhibition result is “inactive”. The Activity in the assay on Drosophila melanogaster [10] turned out to be 46%.
In the case of `C/C(=C\COP(=O)(O)OP(=O)(O)O)CC/C=C(\C)COC(=O)[C-]([N+]#N)C(F)(F)F`, in [1], the IC50 is 720 nM and the Ki came to 200 nM.
